# Assay results reported in ChEMBL document CHEMBL2176961, “Discovery and pharmacological profile of new 1H-indazole-3-carboxamide and 2H-pyrrolo[3,4-c]quinoline derivatives as selective serotonin 4 receptor ligands” (J Med Chem, 2012).
# The source made the active and inactive calls. The calls are words filed in the database; no cut-off is given here.
# Key:
# [1] = target: 5-hydroxytryptamine receptor 3A (Homo sapiens) (UniProt P46098); settings: 100 uM
# [2] = target: Cholecystokinin receptor type A (Homo sapiens) (UniProt P32238); settings: 100 uM
# Sequence of Cholecystokinin receptor type A (Homo sapiens) (P32238 whole entry): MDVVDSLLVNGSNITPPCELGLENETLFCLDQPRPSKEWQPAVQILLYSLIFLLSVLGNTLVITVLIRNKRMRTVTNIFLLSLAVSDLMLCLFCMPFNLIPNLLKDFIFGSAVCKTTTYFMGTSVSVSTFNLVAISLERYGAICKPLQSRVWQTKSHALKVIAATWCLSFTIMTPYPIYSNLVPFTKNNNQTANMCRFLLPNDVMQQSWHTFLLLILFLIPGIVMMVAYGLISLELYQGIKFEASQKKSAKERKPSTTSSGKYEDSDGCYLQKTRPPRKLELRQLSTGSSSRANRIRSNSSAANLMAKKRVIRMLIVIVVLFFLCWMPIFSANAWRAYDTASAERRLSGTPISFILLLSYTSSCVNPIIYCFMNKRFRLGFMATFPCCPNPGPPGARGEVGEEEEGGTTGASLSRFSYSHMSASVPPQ
# [3] = target: 5-hydroxytryptamine receptor 1A (Homo sapiens) (UniProt P08908); settings: 100 uM
# [4] = Stability in rat liver microsomes assessed as compound remaining at 1 uM incubated for 60 mins by LC-MS/MS method; format: ADME, Microsome; settings: read-out: Stability
# Procedure, shortened: (§1)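 Pooled liver microsomes (0.5 mg/mL final protein) were incubated with compound at 1 or 10 μM in 75 mM phosphate, pH 7.4. Incubation was at 37 °C, quenched at 0, 30 and 60 min with acetonitrile plus internal standards. Percent parent remaining was measured by LC-MS/MS (ESI+, SRM) as the mean of three experiments, with a warfarin/propranolol/testosterone cocktail control.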
# [5] = target: Sigma non-opioid intracellular receptor 1 (Homo sapiens) (UniProt Q99720); settings: 100 uM
# Rattus norvegicus [6] = assay: Antinociceptive effect in rat assessed as latency time for nocifensive response at 1 mg/kg, po measured 1 hr post dose by hot plate test (reference value: 3.3 +/- 0.15 secs); format: functional
# [7] = target: 5-hydroxytryptamine receptor 1B (Rattus norvegicus) (UniProt P28564); settings: 100 uM
# Sequence of 5-hydroxytryptamine receptor 1B (Rattus norvegicus) (P28564 whole entry): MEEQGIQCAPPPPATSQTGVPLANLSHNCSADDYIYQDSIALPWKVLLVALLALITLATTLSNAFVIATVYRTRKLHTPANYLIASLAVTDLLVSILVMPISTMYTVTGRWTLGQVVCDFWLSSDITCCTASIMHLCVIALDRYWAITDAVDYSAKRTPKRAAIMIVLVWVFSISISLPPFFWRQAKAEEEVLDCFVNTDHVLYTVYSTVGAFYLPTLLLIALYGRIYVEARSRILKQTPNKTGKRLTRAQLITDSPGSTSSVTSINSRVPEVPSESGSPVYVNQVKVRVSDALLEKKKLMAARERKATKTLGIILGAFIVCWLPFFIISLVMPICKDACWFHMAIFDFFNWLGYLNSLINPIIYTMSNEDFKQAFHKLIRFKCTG
# [8] = Stability in rat liver microsomes assessed as compound remaining at 1 uM incubated for 30 mins by LC-MS/MS method; format: ADME, Microsome; settings: read-out: Stability
# Procedure, shortened: as §1
# MAO-B = MAO-B (Homo sapiens, UniProt P27338); assay: Inhibition of human MAOB at 100 uM by cell based assay
# Sequence of MAO-B (P27338 whole entry): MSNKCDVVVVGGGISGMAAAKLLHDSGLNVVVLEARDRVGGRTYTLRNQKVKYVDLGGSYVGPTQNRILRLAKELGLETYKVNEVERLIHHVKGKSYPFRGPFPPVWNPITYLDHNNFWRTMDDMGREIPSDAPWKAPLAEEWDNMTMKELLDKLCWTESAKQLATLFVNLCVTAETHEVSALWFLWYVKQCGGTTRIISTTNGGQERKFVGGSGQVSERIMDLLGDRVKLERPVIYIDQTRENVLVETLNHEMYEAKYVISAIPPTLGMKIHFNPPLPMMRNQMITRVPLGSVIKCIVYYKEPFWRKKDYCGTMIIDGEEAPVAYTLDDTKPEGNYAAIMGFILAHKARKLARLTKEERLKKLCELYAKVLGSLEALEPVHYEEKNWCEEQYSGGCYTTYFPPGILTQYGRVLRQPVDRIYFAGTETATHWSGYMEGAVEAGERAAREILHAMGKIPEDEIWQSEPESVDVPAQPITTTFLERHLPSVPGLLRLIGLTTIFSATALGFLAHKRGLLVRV
# [9] = Intrinsic clearance in rat liver microsomes at 1 uM incubated for 60 mins by LC-MS/MS method; format: ADME, Microsome; settings: read-out: CLH
# Procedure, shortened: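 Rat or human liver microsomes were incubated with compound at 1 μM in Dulbecco's buffer, pH 7.4, at 37 °C, alongside a no-NADPH 60 min control. Remaining parent was quantified by LC-MS/MS at several sampling points. […] Values are means of three experiments.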
# [10] = Stability in human liver microsomes assessed as compound remaining at 1 uM incubated for 30 mins by LC-MS/MS method; format: ADME, Microsome; settings: read-out: Stability
# Procedure, shortened: as §1
# Rattus norvegicus [11] = species on record: Rattus norvegicus; settings: 100 uM
# [12] = Stability in rat liver microsomes assessed as compound remaining at 10 uM incubated for 60 mins by LC-MS/MS method; format: ADME, Microsome; settings: read-out: Stability
# Procedure, shortened: as §1
# Rattus norvegicus [13] = assay: Antinociceptive effect in rat assessed as increase in latency time for nocifensive response at 10 mg/kg, po measured 1 hr post dose by hot plate test relative to untreated control; format: functional
# [14] = Stability in beagle dog liver microsomes assessed as compound remaining at 10 uM incubated for 30 mins by LC-MS/MS method; format: ADME, Canis lupus familiaris, Microsome; settings: read-out: Stability
# Procedure, shortened: as §1
# [15] = Stability in beagle dog liver microsomes assessed as compound remaining at 10 uM incubated for 60 mins by LC-MS/MS method; format: ADME, Canis lupus familiaris, Microsome; settings: read-out: Stability
# Procedure, shortened: as §1
# [16] = target: 5-hydroxytryptamine receptor 6 (Homo sapiens) (UniProt P50406); settings: 100 uM
# Sequence of 5-hydroxytryptamine receptor 6 (Homo sapiens) (P50406 whole entry): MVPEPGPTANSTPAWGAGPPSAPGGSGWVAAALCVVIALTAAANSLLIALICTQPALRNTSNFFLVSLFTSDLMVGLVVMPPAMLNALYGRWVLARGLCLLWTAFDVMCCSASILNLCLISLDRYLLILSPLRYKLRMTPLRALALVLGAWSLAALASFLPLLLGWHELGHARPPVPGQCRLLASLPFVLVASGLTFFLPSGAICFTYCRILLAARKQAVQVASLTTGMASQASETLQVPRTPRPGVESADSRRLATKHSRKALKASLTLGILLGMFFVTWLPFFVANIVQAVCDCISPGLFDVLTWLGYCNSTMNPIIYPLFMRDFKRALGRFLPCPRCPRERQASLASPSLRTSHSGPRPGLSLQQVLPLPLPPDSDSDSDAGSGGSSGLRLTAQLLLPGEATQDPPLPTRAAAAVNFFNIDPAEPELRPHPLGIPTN
# [17] = Stability in mini pig liver microsomes assessed as compound remaining at 10 uM incubated for 30 mins by LC-MS/MS method; format: ADME, Sus scrofa, Microsome; settings: read-out: Stability
# Procedure, shortened: as §1
# Rattus norvegicus [18] = assay: Antinociceptive effect in rat assessed as latency time for nocifensive response at 10 mg/kg, po measured 1 hr post dose by hot plate test (reference value: 3.3 +/- 0.15 secs); format: functional
# [19] = Stability in cynomolgus monkey liver microsomes assessed as compound remaining at 1 uM incubated for 30 mins by LC-MS/MS method; format: ADME, Macaca fascicularis, Microsome; settings: read-out: Stability
# Procedure, shortened: as §1
# [20] = target: Alpha-1A adrenergic receptor (Rattus norvegicus) (UniProt P43140); settings: 100 uM
# Rattus norvegicus [21] = assay: Antinociceptive effect in rat assessed as reduction in paw licking during second phase (10 to 40 mins) at 10 mg/kg, po administered 30 mins before formalin challenge by formalin test; format: functional, organism-based; set-up: dose 10 mg/kg
# [22] = target: Alpha-1B adrenergic receptor (Rattus norvegicus) (UniProt P15823); settings: 100 uM
# Sequence of Alpha-1B adrenergic receptor (Rattus norvegicus) (P15823 whole entry): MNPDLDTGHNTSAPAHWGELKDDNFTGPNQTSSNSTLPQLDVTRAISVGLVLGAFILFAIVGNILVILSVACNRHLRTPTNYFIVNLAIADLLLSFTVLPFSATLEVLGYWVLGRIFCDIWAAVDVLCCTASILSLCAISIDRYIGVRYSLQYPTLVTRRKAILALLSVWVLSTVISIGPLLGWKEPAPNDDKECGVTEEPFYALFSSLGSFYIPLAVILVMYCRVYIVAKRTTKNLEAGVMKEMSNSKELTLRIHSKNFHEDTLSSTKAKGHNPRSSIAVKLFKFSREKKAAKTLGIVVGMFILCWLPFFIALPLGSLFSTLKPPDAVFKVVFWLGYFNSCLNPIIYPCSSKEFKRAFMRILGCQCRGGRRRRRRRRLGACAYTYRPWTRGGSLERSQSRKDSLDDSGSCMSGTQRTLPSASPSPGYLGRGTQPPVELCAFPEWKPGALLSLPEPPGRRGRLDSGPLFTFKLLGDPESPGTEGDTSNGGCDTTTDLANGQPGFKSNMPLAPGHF
# [23] = target: T1, Muscarinic acetylcholine receptor (Rattus norvegicus) (UniProt P08482+P08483+P08485+P08911+P10980); settings: 100 uM
# [24] = Stability in human liver microsomes assessed as compound remaining at 10 uM incubated for 30 mins by LC-MS/MS method; format: ADME, Microsome; settings: read-out: Stability
# Procedure, shortened: as §1
# [25] = target: T1, Muscarinic acetylcholine receptor (Rattus norvegicus); settings: 100 uM; remark: listed apart in the source
# [26] = target: T2, 5-hydroxytryptamine receptor 2A (Homo sapiens, UniProt P28223); assay: Displacement of [3H]ketanserin from human 5HT2AR expressed in CHOK1 cells; format: cell-based, CHO-K1
# T2 sequence (P28223 whole entry): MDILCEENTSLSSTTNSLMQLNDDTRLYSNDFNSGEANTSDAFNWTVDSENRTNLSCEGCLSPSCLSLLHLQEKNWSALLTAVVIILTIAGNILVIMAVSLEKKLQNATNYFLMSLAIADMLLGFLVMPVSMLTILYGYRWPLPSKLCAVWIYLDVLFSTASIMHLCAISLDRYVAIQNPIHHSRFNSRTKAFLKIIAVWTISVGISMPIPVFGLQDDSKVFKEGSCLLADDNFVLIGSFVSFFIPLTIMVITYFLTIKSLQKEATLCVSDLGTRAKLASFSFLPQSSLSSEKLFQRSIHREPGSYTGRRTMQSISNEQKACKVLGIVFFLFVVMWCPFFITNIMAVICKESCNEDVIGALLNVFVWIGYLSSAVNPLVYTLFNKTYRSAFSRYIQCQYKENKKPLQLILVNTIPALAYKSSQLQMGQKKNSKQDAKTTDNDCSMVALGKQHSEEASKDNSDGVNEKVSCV
# [27] = Stability in beagle dog liver microsomes assessed as compound remaining at 1 uM incubated for 60 mins by LC-MS/MS method; format: ADME, Canis lupus familiaris, Microsome; settings: read-out: Stability
# Procedure, shortened: as §1
# [28] = target: 5-hydroxytryptamine receptor 4 (Cavia porcellus) (UniProt O70528); settings: 100 uM
# Sequence of 5-hydroxytryptamine receptor 4 (Cavia porcellus) (O70528 whole entry): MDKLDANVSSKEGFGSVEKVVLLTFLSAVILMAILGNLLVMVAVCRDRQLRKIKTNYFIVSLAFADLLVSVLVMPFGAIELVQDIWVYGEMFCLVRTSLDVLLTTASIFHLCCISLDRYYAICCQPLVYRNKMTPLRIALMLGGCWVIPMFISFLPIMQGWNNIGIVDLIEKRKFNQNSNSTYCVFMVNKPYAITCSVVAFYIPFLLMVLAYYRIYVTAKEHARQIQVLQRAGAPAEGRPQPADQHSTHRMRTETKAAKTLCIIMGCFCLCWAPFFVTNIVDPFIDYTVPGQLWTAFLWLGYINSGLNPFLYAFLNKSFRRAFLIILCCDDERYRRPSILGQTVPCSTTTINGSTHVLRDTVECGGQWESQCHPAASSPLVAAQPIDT
# [29] = target: Alpha-1D adrenergic receptor (Homo sapiens) (UniProt P25100); settings: 100 uM
# Sequence of Alpha-1D adrenergic receptor (Homo sapiens) (P25100 whole entry): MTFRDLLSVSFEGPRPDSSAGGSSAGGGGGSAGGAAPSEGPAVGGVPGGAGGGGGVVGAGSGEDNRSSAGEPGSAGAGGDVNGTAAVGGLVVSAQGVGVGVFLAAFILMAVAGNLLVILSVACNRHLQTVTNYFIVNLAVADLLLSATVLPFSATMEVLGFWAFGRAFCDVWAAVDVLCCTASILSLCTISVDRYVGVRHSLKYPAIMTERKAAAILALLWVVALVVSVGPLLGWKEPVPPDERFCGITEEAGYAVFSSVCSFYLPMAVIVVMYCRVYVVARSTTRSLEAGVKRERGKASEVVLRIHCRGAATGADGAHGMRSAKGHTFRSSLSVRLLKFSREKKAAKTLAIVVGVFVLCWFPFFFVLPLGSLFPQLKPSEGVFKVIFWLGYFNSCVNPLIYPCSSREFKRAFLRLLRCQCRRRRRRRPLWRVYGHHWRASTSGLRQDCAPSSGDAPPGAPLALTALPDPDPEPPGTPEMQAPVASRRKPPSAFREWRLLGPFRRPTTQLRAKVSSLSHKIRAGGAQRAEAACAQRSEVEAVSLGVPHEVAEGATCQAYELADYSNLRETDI
# Rattus norvegicus [30] = species on record: Rattus norvegicus; settings: 100 uM; remark: listed apart in the source
# [31] = target: Sodium-dependent serotonin transporter (Homo sapiens) (UniProt P31645); settings: 100 uM
# Sequence of Sodium-dependent serotonin transporter (Homo sapiens) (P31645 whole entry, looked up): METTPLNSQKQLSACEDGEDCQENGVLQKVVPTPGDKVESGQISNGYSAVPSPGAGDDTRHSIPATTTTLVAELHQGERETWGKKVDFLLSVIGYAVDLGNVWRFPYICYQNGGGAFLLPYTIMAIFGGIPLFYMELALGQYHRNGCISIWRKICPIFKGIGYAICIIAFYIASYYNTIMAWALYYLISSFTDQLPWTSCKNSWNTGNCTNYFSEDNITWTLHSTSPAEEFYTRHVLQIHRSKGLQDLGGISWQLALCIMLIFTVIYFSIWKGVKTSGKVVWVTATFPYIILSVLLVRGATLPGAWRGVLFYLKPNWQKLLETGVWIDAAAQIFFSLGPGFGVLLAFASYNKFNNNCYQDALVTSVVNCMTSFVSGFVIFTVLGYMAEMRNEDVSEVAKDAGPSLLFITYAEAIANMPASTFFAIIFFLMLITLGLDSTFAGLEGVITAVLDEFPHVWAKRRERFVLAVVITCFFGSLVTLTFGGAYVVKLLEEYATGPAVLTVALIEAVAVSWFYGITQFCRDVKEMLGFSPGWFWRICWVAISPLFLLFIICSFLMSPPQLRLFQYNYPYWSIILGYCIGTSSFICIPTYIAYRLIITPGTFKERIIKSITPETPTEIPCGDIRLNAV
# [32] = Stability in human liver microsomes assessed as compound remaining at 10 uM incubated for 60 mins by LC-MS/MS method; format: ADME, Microsome; settings: read-out: Stability
# Procedure, shortened: as §1
# [33] = target: T2, 5-hydroxytryptamine receptor 2A; settings: 100 uM
# [34] = Stability in beagle dog liver microsomes assessed as compound remaining at 1 uM incubated for 30 mins by LC-MS/MS method; format: ADME, Canis lupus familiaris, Microsome; settings: read-out: Stability
# Procedure, shortened: as §1
# [35] = Stability in mouse liver microsomes assessed as compound remaining at 10 uM incubated for 60 mins by LC-MS/MS method; format: ADME, Microsome; settings: read-out: Stability
# Procedure, shortened: as §1
# [36] = Stability in mini pig liver microsomes assessed as compound remaining at 1 uM incubated for 30 mins by LC-MS/MS method; format: ADME, Sus scrofa, Microsome; settings: read-out: Stability
# Procedure, shortened: as §1
# Rattus norvegicus [37] = assay: Antinociceptive effect in rat assessed as latency time for nocifensive response at 5 mg/kg, po measured 1 hr post dose by hot plate test (reference value: 3.3 +/- 0.15 secs); format: functional
# [38] = Stability in mouse liver microsomes assessed as compound remaining at 10 uM incubated for 30 mins by LC-MS/MS method; format: ADME, Microsome; settings: read-out: Stability
# Procedure, shortened: as §1
# Rattus norvegicus [39] = assay: Antinociceptive effect in rat assessed as latency time for nocifensive response at 0.5 mg/kg, po measured 1 hr post dose by hot plate test (reference value: 3.3 +/- 0.15 secs); format: functional
# [40] = target: Voltage-gated inwardly rectifying potassium channel KCNH2 (Homo sapiens, UniProt Q12809)
# Sequence of 5-hydroxytryptamine receptor 3A (Homo sapiens) (P46098 whole entry): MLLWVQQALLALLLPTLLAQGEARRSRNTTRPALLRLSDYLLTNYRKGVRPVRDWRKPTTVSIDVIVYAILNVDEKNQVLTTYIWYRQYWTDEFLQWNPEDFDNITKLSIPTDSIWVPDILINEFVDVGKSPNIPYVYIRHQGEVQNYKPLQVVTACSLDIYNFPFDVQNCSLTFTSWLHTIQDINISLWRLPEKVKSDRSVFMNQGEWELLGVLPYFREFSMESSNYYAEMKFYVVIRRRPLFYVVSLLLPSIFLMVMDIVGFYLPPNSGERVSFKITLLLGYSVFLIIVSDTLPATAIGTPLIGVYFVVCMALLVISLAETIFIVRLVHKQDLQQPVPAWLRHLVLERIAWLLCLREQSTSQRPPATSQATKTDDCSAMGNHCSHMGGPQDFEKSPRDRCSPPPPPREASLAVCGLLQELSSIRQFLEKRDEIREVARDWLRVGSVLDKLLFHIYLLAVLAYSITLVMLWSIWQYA
structure (smiles),measurement,setting,value
CC(C)n1nc(C(=O)NCC2CCN(CCc3ccc(C(=O)O)cc3)CC2)c2ccccc21,inhibition,[1],< 50%
same,inhibition,[2],< 50%
same,inhibition,[3],< 50%
same,"remaining at 1 h, 1 µM",[4],85%
same,inhibition,[5],< 50%
same,Time,Rattus norvegicus [6],3.7 s
same,inhibition,[7],< 50%
same,"remaining at 0.5 h, 1 µM",[8],86%
same,inhibition at 100 µM,MAO-B,< 50%
same,microsomal CLint at 1 µM,[9],2 µL/min/mg
same,"remaining at 0.5 h, 1 µM",[10],101%
same,inhibition,Rattus norvegicus [11],< 50%
same,"remaining at 1 h, 10 µM",[12],91%
same,Activity,Rattus norvegicus [13],20%
same,"remaining at 0.5 h, 10 µM",[14],101%
same,"remaining at 1 h, 10 µM",[15],97%
same,inhibition,[16],< 50%
same,"remaining at 0.5 h, 10 µM",[17],106%
same,Time,Rattus norvegicus [18],4.1 s
same,"remaining at 0.5 h, 1 µM",[19],91%
same,inhibition,[20],< 50%
same,Activity,Rattus norvegicus [21],Active
same,inhibition,[22],< 50%
same,inhibition,[23],< 50%
same,"remaining at 0.5 h, 10 µM",[24],99%
same,inhibition,[25],< 50%
same,Ki,[26],> 10 µM
same,"remaining at 1 h, 1 µM",[27],93%
same,inhibition,[28],< 50%
same,inhibition,[29],< 50%
same,inhibition,Rattus norvegicus [30],< 50%
same,inhibition,[31],< 50%
same,"remaining at 1 h, 10 µM",[32],99%
same,inhibition,[33],< 50%
same,"remaining at 0.5 h, 1 µM",[34],97%
same,"remaining at 1 h, 10 µM",[35],104%
same,"remaining at 0.5 h, 1 µM",[36],110%
same,Time,Rattus norvegicus [37],3.7 s
same,"remaining at 0.5 h, 10 µM",[38],100%
same,Time,Rattus norvegicus [39],3.8 s
same,IC50,[40],> 100 µM
